Values after ≈ are worked out from the molar mass of the structure shown. Active and inactive are the calls of the source. The rule behind the calls is not given here.
How the values were obtained:
Escherichia coli = assay: Antibacterial activity against Escherichia coli by bioautographic agar overlay method; format: functional
Summary of the method: (§1)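 Nutrient agar inoculated with the pure microbial culture was poured over the plates, which were incubated appropriately. Bacterial or fungal growth inhibition was scored by bioautography.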

Staphylococcus aureus [1] = assay: Antibacterial activity against Staphylococcus aureus at 100 ug/mL by bioautographic agar overlay method; format: functional, organism-based
Bacillus subtilis [2] = assay: Antibacterial activity against Bacillus subtilis at 100 ug/mL by bioautographic agar overlay method; format: functional, organism-based
Candida albicans [3] = assay: Antifungal activity against Candida albicans at 100 ug/mL by bioautographic agar overlay method; format: functional, organism-based
Saccharomyces cerevisiae = assay: Antifungal activity against Saccharomyces cerevisiae by bioautographic agar overlay method; format: functional; summary of the method: as §1
Candida albicans [4] = assay: Antifungal activity against Candida albicans by bioautographic agar overlay method
Pseudomonas aeruginosa = assay: Antibacterial activity against Pseudomonas aeruginosa by bioautographic agar overlay method; format: functional; summary of the method: as §1
Bacillus subtilis [5] = assay: Antibacterial activity against Bacillus subtilis by bioautographic agar overlay method; format: functional; summary of the method: as §1
Staphylococcus aureus [6] = assay: Antibacterial activity against Staphylococcus aureus by bioautographic agar overlay method; format: functional; summary of the method: as §1

In the case of CN1C(=O)C2(c3ccccc31)N(C1CCCCC1)C(=O)C2(c1ccccc1)c1ccccc1 (stereo unspecified), the MIC (Escherichia coli) was 100 µg/mL (≈ 229 µM), the Activity (Staphylococcus aureus [1]) was “inactive” and the Activity (Bacillus subtilis [2]) was “inactive”. For the same molecule, the Activity (Candida albicans [3]) was “inactive”.

With COc1ccc(C2(c3ccc(OC)cc3)C(=O)N(C(c3ccccc3)c3ccccc3)C23C(=O)N(C)c2ccccc23)cc1 (stereo unspecified) the MIC (Escherichia coli) was 50 µg/mL (≈ 86.1 µM), the MIC (Saccharomyces cerevisiae) was 50 µg/mL (≈ 86.1 µM) and the Activity (Staphylococcus aureus [1]) was “inactive”. For the same molecule, the Activity (Bacillus subtilis [2]) was “inactive” and the Activity (Candida albicans [3]) was “inactive”.

For CC(C)N1C(=O)C(c2ccccc2)(c2ccccc2)C12C(=O)N(C)c1ccccc12 (stereo unspecified), the MIC (Saccharomyces cerevisiae) was 50 µg/mL (≈ 126 µM), the Activity (Staphylococcus aureus [1]) was “inactive” and the Activity (Bacillus subtilis [2]) was “inactive”. The Activity (Candida albicans [3]) was “inactive”.

For Cc1ccc(C2(c3ccc(C)cc3)C(=O)N(C(C)c3ccccc3)C23C(=O)N(C)c2ccccc23)cc1 (stereo unspecified), the Activity (Staphylococcus aureus [1]) was “inactive”, the Activity (Bacillus subtilis [2]) was “inactive” and the Activity (Candida albicans [3]) was “inactive”.

Work on Clc1ccc(COC(Cn2ccnc2)c2ccc(Cl)cc2Cl)c(Cl)c1 (stereo unspecified) [MICONAZOLE] yielded an MIC (Candida albicans [4]) of 0.1 µg/mL (≈ 0.24 µM) and an MIC (Saccharomyces cerevisiae) of 0.1 µg/mL (≈ 0.24 µM).

In the case of CN1C(=O)C2(c3ccccc31)N(C(c1ccccc1)c1ccccc1)C(=O)C2(c1ccccc1)c1ccccc1 (stereo unspecified), the MIC (Saccharomyces cerevisiae) was 10 µg/mL (≈ 19.2 µM), the Activity (Staphylococcus aureus [1]) was “inactive” and the Activity (Bacillus subtilis [2]) was “inactive”. For the same molecule, the Activity (Candida albicans [3]) was “inactive”.

For Cc1ccc(C2(c3ccc(C)cc3)C(=O)N(C(C)C)C23C(=O)N(C)c2ccccc23)cc1 (stereo unspecified), the MIC (Escherichia coli) was 10 µg/mL (≈ 23.6 µM), the MIC (Saccharomyces cerevisiae) was 50 µg/mL (≈ 118 µM) and the MIC (Pseudomonas aeruginosa) was 50 µg/mL (≈ 118 µM). The Activity (Staphylococcus aureus [1]) was “inactive”, the Activity (Bacillus subtilis [2]) was “inactive” and the Activity (Candida albicans [3]) was “inactive”.

CC(c1ccccc1)N1C(=O)C(c2ccccc2)(c2ccccc2)C12C(=O)N(C)c1ccccc12 (stereo unspecified) was tested, and the Activity (Staphylococcus aureus [1]) was “inactive”, the Activity (Bacillus subtilis [2]) was “inactive” and the Activity (Candida albicans [3]) was “inactive”.

COc1ccc(C2(c3ccc(OC)cc3)C(=O)N(C(C)C)C23C(=O)N(C)c2ccccc23)cc1 (stereo unspecified) was tested, and the MIC (Saccharomyces cerevisiae) was 50 µg/mL (≈ 110 µM), the Activity (Staphylococcus aureus [1]) was “inactive” and the Activity (Bacillus subtilis [2]) was “inactive”. For the same molecule, the Activity (Candida albicans [3]) was “inactive”.

Cc1ccc(C2(c3ccc(C)cc3)C(=O)N(C3CCCCC3)C23C(=O)N(C)c2ccccc23)cc1 (stereo unspecified) was tested, and the MIC (Escherichia coli) was 100 µg/mL (≈ 215 µM), the Activity (Staphylococcus aureus [1]) was “inactive” and the Activity (Bacillus subtilis [2]) was “inactive”. For the same molecule, the Activity (Candida albicans [3]) was “inactive”.

With Cc1ccc(C2(c3ccc(C)cc3)C(=O)N(C(c3ccccc3)c3ccccc3)C23C(=O)N(C)c2ccccc23)cc1 (stereo unspecified) the MIC (Saccharomyces cerevisiae) was 100 µg/mL (≈ 182 µM), the Activity (Staphylococcus aureus [1]) was “inactive” and the Activity (Bacillus subtilis [2]) was “inactive”. For the same molecule, the Activity (Candida albicans [3]) was “inactive”.

For O=C(N[C@H](CO)[C@H](O)c1ccc([N+](=O)[O-])cc1)C(Cl)Cl [CHLORAMPHENICOL], the MIC (Escherichia coli) was 0.1 µg/mL (≈ 0.309 µM), the MIC (Bacillus subtilis [5]) was 0.1 µg/mL (≈ 0.309 µM) and the MIC (Staphylococcus aureus [6]) was 0.1 µg/mL (≈ 0.309 µM).
